Active and inactive are the calls of the source. The rule behind the calls is not given here.

Experiment [1] addresses T1, Botulinum neurotoxin type B (Clostridium botulinum, UniProt P10844).
T1 sequence (P10844 whole entry): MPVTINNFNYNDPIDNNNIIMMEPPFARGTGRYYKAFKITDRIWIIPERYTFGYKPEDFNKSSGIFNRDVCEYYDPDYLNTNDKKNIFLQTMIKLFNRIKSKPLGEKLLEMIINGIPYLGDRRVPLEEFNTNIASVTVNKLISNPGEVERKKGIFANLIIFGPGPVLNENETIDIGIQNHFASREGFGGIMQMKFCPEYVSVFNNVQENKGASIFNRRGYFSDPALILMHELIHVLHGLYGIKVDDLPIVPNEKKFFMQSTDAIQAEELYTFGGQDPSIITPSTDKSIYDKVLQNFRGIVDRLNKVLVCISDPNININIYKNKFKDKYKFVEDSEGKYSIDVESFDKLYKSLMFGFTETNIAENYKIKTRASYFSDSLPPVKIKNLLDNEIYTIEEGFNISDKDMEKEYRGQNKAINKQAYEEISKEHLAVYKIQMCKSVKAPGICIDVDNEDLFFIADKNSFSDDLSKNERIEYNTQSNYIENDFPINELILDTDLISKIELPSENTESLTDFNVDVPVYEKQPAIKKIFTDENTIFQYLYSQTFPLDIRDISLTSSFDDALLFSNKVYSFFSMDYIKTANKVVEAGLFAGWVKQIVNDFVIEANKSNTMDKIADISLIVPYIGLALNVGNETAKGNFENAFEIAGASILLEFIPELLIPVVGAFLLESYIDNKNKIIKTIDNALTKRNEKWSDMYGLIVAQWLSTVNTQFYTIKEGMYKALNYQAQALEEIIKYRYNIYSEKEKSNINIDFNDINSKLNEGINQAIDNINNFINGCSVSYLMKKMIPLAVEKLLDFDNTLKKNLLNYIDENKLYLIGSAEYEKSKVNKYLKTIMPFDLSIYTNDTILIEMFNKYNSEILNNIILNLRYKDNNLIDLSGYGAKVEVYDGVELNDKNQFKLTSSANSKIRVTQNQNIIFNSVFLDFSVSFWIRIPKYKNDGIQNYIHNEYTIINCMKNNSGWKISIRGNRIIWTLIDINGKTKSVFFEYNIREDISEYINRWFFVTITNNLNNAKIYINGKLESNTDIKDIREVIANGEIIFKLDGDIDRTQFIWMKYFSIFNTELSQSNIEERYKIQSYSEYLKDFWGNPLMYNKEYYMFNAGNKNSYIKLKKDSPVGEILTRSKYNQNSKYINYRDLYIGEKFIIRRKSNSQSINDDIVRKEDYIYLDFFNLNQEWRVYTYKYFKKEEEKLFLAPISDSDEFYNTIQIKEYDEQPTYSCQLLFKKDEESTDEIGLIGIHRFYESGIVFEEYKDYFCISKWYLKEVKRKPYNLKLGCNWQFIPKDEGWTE
Briefly: Inhibition of Clostridium botulinum BoNT/B light chain after 40 mins by FRET-based assay.

Experiment [2] concerns the target Botulinum neurotoxin type A (Clostridium botulinum) (UniProt P0DPI0). Briefly: Inhibition of Clostridium botulinum BoNT/A light chain-mediated SNAP-25 substrate cleavage preincubated for 15 mins in presence of cysteine before substrate addition by FRET assay. The method in brief:
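The potential inactivator (2.5 or 5 mM) was preincubated with compound in the assay mixture for 15 min at 37 °C. 17-mer SNAP-25 substrate and BoNT/A LC were then added, and activity was read in the FRET assay (37 °C, 40 min, ex 398/em 485 nm).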

The target is the same in experiment [3]. Briefly: Inhibition of clostridium botulinum BoNT/A light chain assessed as residual activity using SNAP-25 as substrate at 50 uM after 90 mins measured after dialysis by FRET-based assay relative to 6-(4,5-dihydro-1H-imidazol-2-yl)-2-(4-(4-(4,5-dihydro-1H-imidazol-2-yl)phenoxy)phenyl)-1H-indole. The essentials:
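BoNT/A LC was co-incubated with inhibitor or a DMSO-equivalent control at 37 °C for 90 min. Samples were then dialysed (3,500 MWCO) against 20 mM HEPES pH 7.4, 10% glycerol, 0.05% Tween-20 for 20–24 h at 2–8 °C. Remaining activity was measured by the standard FRET assay.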

For experiment [4] the target is unchanged.
The target in experiment [5] is Botulinum neurotoxin type A (Clostridium botulinum, UniProt P0DPI0). Briefly: Inhibition of Clostridium botulinum BoNT/A light chain-mediated SNAP-25 substrate cleavage preincubated for 90 mins by FRET assay. The method in brief:
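Compound was preincubated with BoNT/A LC for 90 min before the 40-min FRET assay (20 μM SNAP-25 peptide, 2 nM enzyme, 37 °C, ex 398/em 485 nm). IC50 is the concentration giving 50% inhibition.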

Botulinum neurotoxin type A (Clostridium botulinum), sequence (P0DPI0 2-448 limits assumed): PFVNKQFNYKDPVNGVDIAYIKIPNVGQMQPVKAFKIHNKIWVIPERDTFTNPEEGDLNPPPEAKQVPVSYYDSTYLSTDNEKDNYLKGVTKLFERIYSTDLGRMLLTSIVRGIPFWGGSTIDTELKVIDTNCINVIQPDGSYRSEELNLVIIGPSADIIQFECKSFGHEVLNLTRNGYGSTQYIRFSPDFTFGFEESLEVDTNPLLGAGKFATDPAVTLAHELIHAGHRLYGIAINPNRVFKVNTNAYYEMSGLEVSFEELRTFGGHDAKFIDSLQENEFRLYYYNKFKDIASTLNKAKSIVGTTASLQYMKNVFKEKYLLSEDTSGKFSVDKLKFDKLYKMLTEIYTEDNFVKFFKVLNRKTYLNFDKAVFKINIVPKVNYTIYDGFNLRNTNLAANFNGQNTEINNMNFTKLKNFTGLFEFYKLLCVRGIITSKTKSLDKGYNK
Botulinum neurotoxin type A, sequence (P0DPI0 2-448 limits assumed): as above

As usually defined, the IC50 is the concentration at which inhibition is half-maximal. Low readings indicate greater potency, high ones weaker potency. For `COc1ccc(/C=C(\C#N)c2nc3ccccc3[nH]2)cc1I`, in experiment [1], the IC50 was over 100 µM. For the same molecule, the inhibition entry in experiment [2] is “inactive”. The Ratio in experiment [3] was 0.99.

In the case of `N#C/C(=C\c1ccc(-c2cccs2)s1)c1nc2ccccc2[nH]1`, the IC50 is over 100 µM in experiment [1] and 17 µM in experiment [5]. Further, the inhibition result in experiment [2] was “Active”. Also, the TDI entry in experiment [4] was “Active”. For the same molecule, the Ratio in experiment [3] was found to be 1.13.

The record behind these values is ChEMBL document CHEMBL1933027, “Time-dependent botulinum neurotoxin serotype A metalloprotease inhibitors” (Bioorg Med Chem, 2011).
